Measured values reported in PMC9926436 (Doklady. Biochemistry and Biophysics, 2023).

Experiments:
[1] = test system: human cytomegalovirus (HCMV), strain Davis; format: cell-based; conditions: Human betaherpesvirus 5, HEL, read-out: Antiviral activity, EC50, Davis
How it was run: (§1)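 HEL (human embryonic lung) cell cultures infected with HCMV strain AD-169 or Davis. Antiviral activity scored as inhibition of virus-induced cytopathic effect or of plaque formation.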

[2] = Cytostatic activity, cell growth; format: cell-based; conditions: human, human embryonic lung (HEL) cells
How it was run: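 Cytostatic assay in HEL cells. Value is the cytotoxic concentration needed to reduce cell growth by 50%.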

[3] = test system: HCMV (strains AD-169 and Davis); assay: Anti-HCMV activity in HEL cells, text statements not split by strain; format: cell-based, human cytomegalovirus; conditions: qualitative statement
How it was run: as §1

| Compound | EC50 [1] | CC50 [2] | Anti-HCMV activity in words [3] |
| --- | --- | --- | --- |
| Nc1ccn(C[C@@H](CO)OCP(=O)(O)O)c(=O)n1 [Cidofovir, cidofovir] | 1.49 µM | > 300 µM |  |
| O=c1c2ccccc2n(CCCCCOc2ccc(Br)cc2)c(=O)n1Cc1cccc2ccccc12 [Compound 24, 1-[5-(4-bromophenoxy)pentyl]-3-(naphthalen-1-ylmethyl)quinazolin-2,4(1H,3H)-dione] | > 100 µM |  | inactive |
| O=c1ccn(Cc2cccc3ccccc23)c(=O)n1CCCCCOc1ccc(Br)cc1 [Compound 27, 3-[5-(4-Bromophenoxy)pentyl]-1-(naphthalen-1-ylmethyl)uracil] | 44.7 µM |  | more than one order of magnitude less active |
| Nc1nc(O)c2ncn(COC(CO)CO)c2n1 [Ganciclovir, ganciclovir] | 9.21 µM | > 350 µM |  |
